The text below walks through data of ChEMBL document CHEMBL4825692, “Benzofuranyl-2-imidazoles as imidazoline I2 receptor ligands for Alzheimer's disease” (Eur J Med Chem, 2021).

For one series, the system named is LN-229. The series can be described thus: Cytotoxicity against human LN-229 cells at 100 uM by real time IncuCyte proliferation assay. Type of series: cell-based. As to conditions: ln-229, 100 µM. The gist of the method:
(§1)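 Adherent lines (LN-229, Capan-1, HCT-116, NCI-H460) seeded at 500–1500 cells/well and treated after overnight attachment. Suspension lines (HL-60, K-562, Z-138, DND-41) seeded at 2500–5500 cells/well directly with compound. Highest concentration 100 μM; proliferation tracked by real-time IncuCyte imaging over 72 h at 37 °C.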

Series [1] is filed under the species Homo sapiens. The series can be described thus: Displacement of [3H]2-BFI from imidazoline I2 receptor in post-mortem human brain frontal cortex membrane assessed as occupancy at high affinity site measured after 45 mins by liquid scintillation counting spectrometry. In general terms: In a radioligand displacement assay an active substance lowers the binding of a labelled ligand.

For another series, the system named is HL-60. In words: Cytotoxicity against human HL-60 cells at 100 uM by real time IncuCyte proliferation assay. Type of series: cell-based. As to conditions: hl-60, 100 µM. The method, boiled down: as §1
Series [2] can be described thus: Displacement of [3H]2-BFI from imidazoline I2 receptor high affinity site in post-mortem human brain frontal cortex membrane two site model measured after 45 mins by liquid scintillation counting spectrometry.
A further series deals with HCT-116. In words: Cytotoxicity against human HCT-116 cells at 100 uM by real time IncuCyte proliferation assay. The settings on record: hct-116, 100 µM. It is filed as cell-based. The method, boiled down:
as §1

The next series has as its system CAPAN-1. In words: Cytotoxicity against human CAPAN-1 cells at 100 uM by real time IncuCyte proliferation assay. It is filed as cell-based. The settings on record: capan-1, 100 µM. The gist of the method:
as §1

The nature of series [3]: Displacement of [3H]2-BFI from imidazoline I2 receptor low affinity site in post-mortem human brain frontal cortex membrane two site model measured after 45 mins by liquid scintillation counting spectrometry.
Series [4] deals with T1, Adrenergic receptor alpha-2 (Homo sapiens, UniProt P08913+P18825+P18089).
T1 sequence (P08913 whole entry): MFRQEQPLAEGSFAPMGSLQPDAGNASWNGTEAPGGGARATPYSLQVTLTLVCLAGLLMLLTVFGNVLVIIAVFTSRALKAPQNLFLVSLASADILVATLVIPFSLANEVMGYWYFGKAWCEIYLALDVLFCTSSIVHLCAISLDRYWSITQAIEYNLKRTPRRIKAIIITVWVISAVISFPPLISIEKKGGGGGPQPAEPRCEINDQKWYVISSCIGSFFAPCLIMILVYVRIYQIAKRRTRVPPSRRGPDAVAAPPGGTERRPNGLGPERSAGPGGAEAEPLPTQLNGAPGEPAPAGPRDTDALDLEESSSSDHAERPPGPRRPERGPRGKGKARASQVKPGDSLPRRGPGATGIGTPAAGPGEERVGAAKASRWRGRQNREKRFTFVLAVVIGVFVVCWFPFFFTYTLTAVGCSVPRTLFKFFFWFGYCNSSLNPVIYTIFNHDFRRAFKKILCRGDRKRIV
T1 sequence (P18825 whole entry): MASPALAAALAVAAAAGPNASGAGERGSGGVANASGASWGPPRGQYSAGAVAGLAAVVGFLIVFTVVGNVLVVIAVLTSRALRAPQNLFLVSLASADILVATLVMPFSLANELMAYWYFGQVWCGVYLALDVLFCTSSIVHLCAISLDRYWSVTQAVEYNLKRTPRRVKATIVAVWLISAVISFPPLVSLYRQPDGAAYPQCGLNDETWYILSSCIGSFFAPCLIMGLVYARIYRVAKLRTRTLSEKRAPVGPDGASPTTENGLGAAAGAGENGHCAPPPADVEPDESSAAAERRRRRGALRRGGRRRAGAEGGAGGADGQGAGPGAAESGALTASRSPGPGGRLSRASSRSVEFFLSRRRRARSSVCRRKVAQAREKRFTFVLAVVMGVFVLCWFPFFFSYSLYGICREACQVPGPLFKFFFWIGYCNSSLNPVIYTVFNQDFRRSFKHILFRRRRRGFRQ
T1 sequence (P18089 whole entry): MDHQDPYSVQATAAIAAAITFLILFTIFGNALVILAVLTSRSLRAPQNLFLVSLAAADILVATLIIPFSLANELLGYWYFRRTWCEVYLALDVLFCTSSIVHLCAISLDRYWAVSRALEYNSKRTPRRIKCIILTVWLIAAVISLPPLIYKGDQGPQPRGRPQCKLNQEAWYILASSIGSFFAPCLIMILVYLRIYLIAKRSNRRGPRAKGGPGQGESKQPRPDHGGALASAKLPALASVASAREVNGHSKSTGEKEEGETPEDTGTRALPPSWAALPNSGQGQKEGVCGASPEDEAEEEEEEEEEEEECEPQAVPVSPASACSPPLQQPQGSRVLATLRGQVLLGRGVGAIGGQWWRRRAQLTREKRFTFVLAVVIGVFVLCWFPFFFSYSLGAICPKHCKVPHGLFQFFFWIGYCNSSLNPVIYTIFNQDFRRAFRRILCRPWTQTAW
In words: Displacement of [3H]-RX821002 from adrenergic alpha 2 receptor in post-mortem human brain frontal cortex membrane measured after 30 mins by liquid scintillation counting spectrometry. It is filed as cell membranes.

Series [5] is described as follows: Cytotoxicity against human DND41 cells at 100 uM by real time IncuCyte proliferation assay. Type of series: cell-based. As to conditions: dnd41, 100 µM. The method, boiled down:
as §1

Series [6] can be described thus: Permeability of compound by PAMPA-BBB assay. It is filed as ADME. (In general: The PAMPA barrier holds no transporters, so it reflects passive diffusion.)
Series [7] is described as follows: Displacement of [3H]2-BFI from imidazoline I2 receptor in post-mortem human brain frontal cortex membrane one site model measured after 45 mins by liquid scintillation counting spectrometry.
The species named for series [8] is Homo sapiens. In words: Selectivity index, ratio of pKi for displacement of [3H]2-BFI from imidazoline I2 receptor in post-mortem human brain frontal cortex membrane to pKi for displacement of [3H]-RX821002 from adrenergic alpha 2 receptor in post-mortem human brain frontal cortex membrane. Type of series: cell membranes.
The next series relates to NCI-H460. The series can be described thus: Cytotoxicity against human NCI-H460 cells at 100 uM by real time IncuCyte proliferation assay. Type of series: cell-based. As to conditions: nci-h460, 100 µM. The method, boiled down: as §1
In another series the test system is Z-138. In words: Cytotoxicity against human Z138 cells at 100 uM by real time IncuCyte proliferation assay. As to conditions: z-138, 100 µM. Type of series: cell-based. The gist of the method: as §1
A further series deals with K562. The series can be described thus: Cytotoxicity against human K562 cells at 100 uM by real time IncuCyte proliferation assay. The settings on record: k562, 100 µM. It is filed as cell-based. The method, boiled down: as §1

Regarding `CCn1ccnc1-c1cc2cc(OC)ccc2o1.Cl`, the Activity result in the series on LN-229 is “Non-Toxic”; in the series listed under Homo sapiens [1] it was 35%; in the series with HL-60, “Non-Toxic”; in the series on HCT-116, “Non-Toxic”; in the series on CAPAN-1 it was “Non-Toxic”; in series [5], “Non-Toxic”. In addition, the Activity entry in the series with NCI-H460, with Z-138 and with K562 was “Non-Toxic” throughout. Further, the negative logarithm of the Ki (pKi) (commonly the Ki on a negative log10 scale, so that one unit is a factor of ten) in series [2] was found to be 6.95; in [3] it was 4.16; in series [4], 4.21; in series [7], 4.96. The Papp (as a rule, the rate of passage across a membrane or cell layer, normalised by area and donor concentration) in [6] amounted to 12.4 ×10⁻⁶ cm/s. For the same compound, the Selectivity Index in the series filed under Homo sapiens [8] worked out at 6.

For `CCn1ccnc1-c1cc2ccccc2o1.Cl`, the Activity entry in the series on LN-229 is “Non-Toxic”; in the series filed under Homo sapiens [1] it was 22%; in the series on HL-60, “Non-Toxic”; in the series with HCT-116, “Non-Toxic”; in the series with CAPAN-1 it was “Non-Toxic”; in series [5], “Non-Toxic”. The Activity entry in the series on NCI-H460, in the series on Z-138 and in the series with K562 was “Non-Toxic” in each case. In addition, the negative-log Ki (pKi) is reported as 7.09 in series [2], 4.72 in [3], 3.77 in series [4] and 5.05 in [7]. In series [6], the apparent permeability (Papp) worked out at 19.2 ×10⁻⁶ cm/s. Further, the Selectivity Index in the series filed under Homo sapiens [8] was 19.

As for `COc1ccc2cc(-c3ncc[nH]3)oc2c1.Cl`, the Activity result was “Non-Toxic” with LN-229; 46% in the series filed under Homo sapiens [1]; “Non-Toxic” in the series with HL-60; “Non-Toxic” with HCT-116; “Non-Toxic” with CAPAN-1; “Non-Toxic” in series [5]. Also, the Activity entry in the series on NCI-H460, in the series with Z-138 and with K562 was “Non-Toxic” in each case. In addition, the negative-log Ki (pKi) was found to be 6.77 in [2], 4.58 in [3], 3.01 in [4] and 5.88 in series [7]. Further, the apparent permeability (Papp) in [6] was found to be 7.6 ×10⁻⁶ cm/s. The Selectivity Index in the series filed under Homo sapiens [8] was determined as 741.

For `Cl.Cn1ccnc1-c1cc2ccccc2o1`, the Activity entry in the series with LN-229 was “Non-Toxic”; in the series listed under Homo sapiens [1], 38%; with HL-60, “Non-Toxic”; in the series with HCT-116, “Non-Toxic”; in the series on CAPAN-1, “Non-Toxic”; in series [5], “Non-Toxic”. In addition, the Activity result with NCI-H460, in the series on Z-138 and in the series with K562 was “Non-Toxic” each time. In addition, the pKi in series [2] worked out at 6.99; in series [3], 5.35; in [4], 3.75; in series [7] it was 5.98. The same compound returned an apparent permeability (Papp) in [6] of 17.4 ×10⁻⁶ cm/s. Besides, the Selectivity Index in the series filed under Homo sapiens [8] was determined as 170.

For the compound `CCn1ccnc1-c1cc2ccc(OC)cc2o1.Cl`, the Activity result with LN-229 is “Non-Toxic”; in the series filed under Homo sapiens [1], 12%; in the series on HL-60, “Non-Toxic”; in the series on HCT-116, “Non-Toxic”; in the series with CAPAN-1 it was “Non-Toxic”; in [5], “Non-Toxic”. In addition, the Activity entry with NCI-H460, in the series on Z-138 and in the series with K562 was “Non-Toxic” each time. Further, the pKi came to 9.13 in [2], 5.11 in series [3], 3.17 in series [4] and 5.26 in series [7]. The Papp in series [6] worked out at 14.8 ×10⁻⁶ cm/s. Besides, the Selectivity Index in the series filed under Homo sapiens [8] worked out at 123.

`Cl.Oc1ccc2cc(-c3ncc[nH]3)oc2c1`: the Activity result (with LN-229; in the series on HL-60; in the series with HCT-116; in the series on CAPAN-1; in [5]; with NCI-H460) was “Non-Toxic” in each case. Moreover, the Activity entry with Z-138 and with K562 was “Non-Toxic” throughout. The figures for the negative-log Ki (pKi) in [4] and in series [7] were 3.76 and 5.48, respectively. Moreover, the Papp in [6] stood at 0.1 ×10⁻⁶ cm/s. Besides, the Selectivity Index in the series listed under Homo sapiens [8] worked out at 52.

Consider `c1ccc2oc(C3=NCCN3)cc2c1`, for which the Activity result with LN-229 was “Non-Toxic”; in the series listed under Homo sapiens [1], 58%; with HL-60, “Non-Toxic”; with HCT-116, “Non-Toxic”; in the series with CAPAN-1, “Non-Toxic”; in series [5], “Non-Toxic”. For the same compound, the Activity entry in the series on NCI-H460, with Z-138 and in the series with K562 was “Non-Toxic” each time. For the same compound, the negative-log Ki (pKi) in series [2] was determined as 9.08; in series [3] it was 7.15; in [4], 4.58; in series [7], 8.31. This compound had a Papp in [6] of 6.1 ×10⁻⁶ cm/s. The Selectivity Index in the series filed under Homo sapiens [8] was found to be 5370.

In the case of `COc1ccc2oc(-c3ncc[nH]3)cc2c1.Cl`, the Activity result (with LN-229; with HL-60; with HCT-116; in the series with CAPAN-1; in series [5]; in the series with NCI-H460) was “Non-Toxic” throughout. Besides, the Activity entry in the series on Z-138 and in the series on K562 was “Non-Toxic” throughout. Further, the pKi was determined as 3.94 in series [4] and 6.41 in series [7]. Besides, in series [6], the apparent permeability (Papp) was 8.3 ×10⁻⁶ cm/s. For the same compound, in the series listed under Homo sapiens [8], the Selectivity Index came to 295.

Take `c1ccc2c(c1)OCC(C1=NCCN1)O2` (configuration not stated) [IDAZOXAN]: the Activity entry was “Non-Toxic” in the series on LN-229; 40% in the series filed under Homo sapiens [1]; “Non-Toxic” with HL-60; “Non-Toxic” in the series on HCT-116; “Non-Toxic” in the series on CAPAN-1; “Non-Toxic” in series [5]. Also, the Activity result in the series on NCI-H460, with Z-138 and in the series on K562 was “Non-Toxic” in each case. Further, the pKi in [2] turned out to be 7.87; in [3], 5.76; in series [7] it was 7.41. In series [6], this compound had a Papp of 3.3 ×10⁻⁶ cm/s.
